Here are results for one molecule from ChEMBL document CHEMBL2202972, “Synthesis and biological evaluation of 2-substituted-4-(3',4',5'-trimethoxyphenyl)-5-aryl thiazoles as anticancer agents” (Bioorg Med Chem, 2012).

pIC50: −log10 of the molar value. Activity calls are given as the source filed them. The calls are words filed in the database; no cut-off is given here.

The species named for one assay is Bos taurus. As to the kind of experiment: Displacement of [3H]colchicine from tubulin in bovine brain at 5 uM DEAE-cellulose filter method. For orientation: Loss of bound radioactivity is the signal in a displacement assay; it reports binding, not function.
The test system of assay [1] is HeLa. As to the kind of experiment: Induction of apoptosis in human HeLa cells assessed as disappearance of uncleaved caspase-2 protein at 250 to 500 nM after 24 to 48 hrs by Western blot analysis. The class given is functional, cell-based. Summed up: (§1)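 HeLa cells treated for 24 or 48 h, washed twice with ice-cold PBS and lysed on ice 30 min; lysates spun at 15000 ×g, 4 °C. Protein (20 μg) resolved by SDS–PAGE on 7.5–15% gels and blotted to PVDF. Specific primary antibodies for 2 h at room temperature, then peroxidase secondary for 60 min, ECL detection. Membranes stripped and reprobed for β-actin as loading control.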
Background: A western blot detects proteins with antibodies after separation by electrophoresis.

Assay [2] has as its system LoVo. As to the kind of experiment: Antiproliferative activity against human LoVo cells after 72 hrs by MTT assay. Type of assay: functional, cell-based. Summed up:
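Cells seeded at 8 × 10³ per well and incubated 18 h at 37 °C, 5% CO₂, then exposed to a range of compound concentrations for 72 h at 37 °C. Jurkat and HL-60 were grown in RPMI-1640, the others in DMEM, with penicillin, streptomycin and 10% FBS. DMSO stocks (10 mM); DMSO ≤0.25% final. Viability by MTT. […] Mean ± SE of ≥3 independent experiments.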
(Tetrazolium dyes change colour on reduction, which living cells bring about.)

In a further assay the test system is Jurkat. Description: Cell cycle arrest in human Jurkat cells assessed as decrease in accumulation of cells at S phase after 24 hrs by propidium iodide staining based flow cytometric analysis. Type of assay: functional. Summed up:
(§2)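 HeLa or Jurkat cells (5 × 10⁵, exponential growth) treated 24 h with 31–500 nM compound. Cells fixed in ice-cold 70% ethanol, treated with lysis buffer containing RNase A and 0.1% Triton X-100, then stained with propidium iodide. DNA content measured by flow cytometry to give phase distribution. Mean ± SEM of three independent experiments.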

Assay [3] deals with HeLa. As to the kind of experiment: Antiproliferative activity against human HeLa cells after 72 hrs by MTT assay. The class given is functional, cell-based.
A further assay has as its system MCF7. As to the kind of experiment: Antiproliferative activity against human MCF7 cells after 72 hrs by MTT assay. Type of assay: functional, cell-based. To be noted: MCF7, 72 h.
The target in assay [4] is T1, M-phase inducer phosphatase 3 (Homo sapiens) (UniProt P30307).
T1 sequence (whole entry): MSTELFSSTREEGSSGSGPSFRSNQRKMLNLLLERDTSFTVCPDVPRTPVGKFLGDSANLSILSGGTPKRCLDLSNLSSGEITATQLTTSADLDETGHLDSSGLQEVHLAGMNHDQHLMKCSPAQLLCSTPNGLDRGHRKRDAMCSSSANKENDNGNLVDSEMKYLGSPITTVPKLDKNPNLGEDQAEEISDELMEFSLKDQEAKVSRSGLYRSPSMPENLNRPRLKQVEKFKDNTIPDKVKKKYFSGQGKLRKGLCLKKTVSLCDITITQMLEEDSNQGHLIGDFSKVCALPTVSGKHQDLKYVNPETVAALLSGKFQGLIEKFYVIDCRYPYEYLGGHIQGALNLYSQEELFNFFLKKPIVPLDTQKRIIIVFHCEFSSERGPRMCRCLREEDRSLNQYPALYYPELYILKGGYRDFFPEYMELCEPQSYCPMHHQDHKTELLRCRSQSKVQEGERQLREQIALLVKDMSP
Description: Induction of cdc25C phosphorylation in human HeLa cells at 250 to 500 nM after 24 to 48 hrs by Western blot analysis. The class given is cell-based. Summed up: as §1

The next assay deals with HL-60. As to the kind of experiment: Antiproliferative activity against human HL60 cells after 72 hrs by MTT assay. The class given is functional, cell-based. To be noted: HL-60, 72 h.
Assay [5] has as its system HeLa. As to the kind of experiment: Ratio of compound IC50 to CA-4 IC50 for human HeLa cells after 72 hrs by MTT assay. The class given is functional.
For assay [6], the system named is HeLa. Description: Effect on Bax expression in human HeLa cells at 250 to 500 nM after 24 to 48 hrs by Western blot analysis. The class given is functional, cell-based. Summed up: as §1
The test system of assay [7] is HeLa. Description: Effect on cyclin B expression in human HeLa cells at 250 to 500 nM after 24 hrs by Western blot analysis. Type of assay: functional, cell-based. Summed up: as §1
Assay [8] deals with A549. Description: Antiproliferative activity against human A549 cells after 72 hrs by MTT assay. To be noted: A549, 72 h. Type of assay: functional, cell-based.
In assay [9] the test system is A549. Description: Resistance ratio of IC50 for human taxol-resistant A549-T12 cells expressing tubulin mutant gene to IC50 for human A549 cells. The class given is functional.
Assay [10] deals with HeLa. As to the kind of experiment: Induction of apoptosis in human HeLa cells assessed as appearance of cleaved caspase-8 protein at 250 to 500 nM after 24 to 48 hrs by Western blot analysis. The class given is functional, cell-based. Summed up: as §1
The next assay deals with CCRF-CEM. As to the kind of experiment: Antiproliferative activity against human CEM cells after 72 hrs by MTT assay. The class given is functional, cell-based.
Assay [11] concerns LoVo. As to the kind of experiment: Resistance ratio of IC50 for human doxorubicin-resistant LoVo/DX cells overexpressing P-glycoprotein to IC50 for human LoVo cells. Type of assay: functional.
A short description of assay [12]: Antiproliferative activity against human vinblastine-resistant CEM/VBL100 cells overexpressing P-glycoprotein after 72 hrs by MTT assay. To be noted: CEM/VBL100, 72 h. Type of assay: functional, cell-based.
The test system of assay [13] is HeLa. As to the kind of experiment: Induction of survivin phosphorylation at Thr34 in human HeLa cells at 250 to 500 nM after 24 to 48 hrs by Western blot analysis.
Assay [14] relates to HeLa. As to the kind of experiment: Induction of apoptosis in human HeLa cells assessed as effect on caspase-9 activation at 250 to 500 nM after 24 to 48 hrs by Western blot analysis. Type of assay: functional, cell-based. Summed up:
as §1

Assay [15] relates to HeLa. Description: Cell cycle arrest in human HeLa cells assessed as decrease in accumulation of cells at G1 phase after 24 hrs by propidium iodide staining based flow cytometric analysis. The class given is functional. Summed up:
as §2

The term inhibition denotes how much of the control response was suppressed. As a reminder, the pIC50 is −log10 of the IC50, conventionally taken in molar units. A high value points to a small IC50. As for `CCOc1ccc(-c2sc(NC)nc2-c2cc(OC)c(OC)c(OC)c2)cc1`, the inhibition in the assay filed under Bos taurus is 83%. Moreover, the outcome (in the assay on HeLa [1]; in assay [4]; with HeLa [10]; in the assay on HeLa [13]) was Active. The pIC50 in the assay on LoVo [2] is 7.51; in the assay with HeLa [3] it was 7.88; in the assay with MCF7, 7.61; in the assay on HL-60, 8.74; in the assay on A549 [8], 7.41; in the assay with CCRF-CEM, 9.10. The molecule further had a negative logarithm of the IC50 (pIC50) in [12] of 8.92. Moreover, the Activity result in the assay with Jurkat and in the assay with HeLa [15] was “Dose-dependent effect” in each case. The “Ratio IC50” value with HeLa [5] is on record as 2; with A549 [9] it was 0.5; with LoVo [11] it was 0.5. Also, the outcome in the assay with HeLa [6], in the assay on HeLa [7] and with HeLa [14] was inactive.
